≈ marks a conversion by molar mass, not a printed value.

In test [1] the test system is Mycobacterium tuberculosis H37Rv. As to the kind of experiment: Inhibition of Mycobacterium tuberculosis H37Rv recombinant DesA3-mediated unsaturated fatty acid synthesis using Mycobacterium smegmatis MC2155 membrane as cofactor assessed as palmitic acid levels relative to control. Details: scale not given: the % may be the effect or the level left. An outline of the steps:
(§1)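 Cell-free desaturation: 0.5 mg M. smegmatis membrane protein, 3 μg His-tagged DesA3 purified from M. smegmatis, 500 μM palmitoyl-CoA, 1 mM NADPH, ±6 μg purified EthA, ISO 0 or 10 μg/ml final, 25 mM Tris-HCl pH 7.5; 75 min at 30°C; chloroform:methanol extraction, methyl esters, GC relative percentages.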

Test [2] shares this test system. Briefly: Inhibition of Mycobacterium tuberculosis H37Rv recombinant DesA3-mediated unsaturated fatty acid synthesis using Mycobacterium smegmatis MC2155 membrane as cofactor assessed as oleic acid levels relative to control. Details: scale not given: the % may be the effect or the level left. Summed up:
as §1

For test [3], the system named is Mycobacterium tuberculosis. Briefly: Antimycobacterial activity against Mycobacterium tuberculosis isolate Mt103 expressing VV16 plasmid by colorimetric resazurin microtiter assay. Format: functional. Summed up: (§2)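 Resazurin colorimetric microtiter MIC in 7H9-ADC broth with 2% DMSO at 37°C; strains carry empty pVV16 or pVVethA complementation vector; ISO tested up to 40 μg/ml, highest soluble level.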

Test [4] relates to Mycobacterium tuberculosis H37Rv. As to the kind of experiment: Inhibition of Mycobacterium tuberculosis H37Rv recombinant DesA3-mediated unsaturated fatty acid synthesis using Mycobacterium smegmatis MC2155 membrane and partially purified EthA as cofactors assessed as palmitoleic acid levels relative to control. Also on record: scale not given: the % may be the effect or the level left. An outline of the steps:
as §1

The test system is the same in test [5]. Briefly: Inhibition of Mycobacterium tuberculosis H37Rv recombinant DesA3-mediated unsaturated fatty acid synthesis using Mycobacterium smegmatis MC2155 membrane as cofactor assessed as tuberculostearic acid levels relative to control. Details: scale not given: the % may be the effect or the level left. An outline of the steps:
as §1

Test [6] shares this test system. Briefly: Inhibition of Mycobacterium tuberculosis H37Rv recombinant DesA3-mediated unsaturated fatty acid synthesis using Mycobacterium smegmatis MC2155 membrane and partially purified EthA as cofactors assessed as stearic acid levels relative to control. Details: scale not given: the % may be the effect or the level left. Summed up: as §1
Test [7] has the same test system. Briefly: Inhibition of Mycobacterium tuberculosis H37Rv recombinant DesA3-mediated unsaturated fatty acid synthesis using Mycobacterium smegmatis MC2155 membrane and partially purified EthA as cofactors assessed as tuberculostearic acid levels relative control. Details: scale not given: the % may be the effect or the level left. An outline of the steps: as §1
Test [8] shares this test system. As to the kind of experiment: Inhibition of Mycobacterium tuberculosis H37Rv recombinant DesA3-mediated unsaturated fatty acid synthesis using Mycobacterium smegmatis MC2155 membrane and partially purified EthA as cofactors assessed as palmitic acid levels relative to control. Details: scale not given: the % may be the effect or the level left. Summed up:
as §1

For test [9] the test system is unchanged. As to the kind of experiment: Inhibition of Mycobacterium tuberculosis H37Rv recombinant DesA3-mediated unsaturated fatty acid synthesis using Mycobacterium smegmatis MC2155 membrane and partially purified EthA as cofactors assessed as oleic acid levels relative to control. Also on record: scale not given: the % may be the effect or the level left. An outline of the steps:
as §1

For test [10] the test system is unchanged. As to the kind of experiment: Inhibition of Mycobacterium tuberculosis H37Rv recombinant DesA3-mediated unsaturated fatty acid synthesis using Mycobacterium smegmatis MC2155 membrane as cofactor assessed as palmitoleic acid levels relative to control. Details: scale not given: the % may be the effect or the level left. Summed up: as §1
Test [11] shares this test system. As to the kind of experiment: Inhibition of Mycobacterium tuberculosis H37Rv recombinant DesA3-mediated unsaturated fatty acid synthesis using Mycobacterium smegmatis MC2155 membrane as cofactor assessed as stearic acid levels relative to control. Also on record: scale not given: the % may be the effect or the level left. An outline of the steps: as §1
Test [12] concerns Mycobacterium tuberculosis. As to the kind of experiment: Antimycobacterial activity against wild-type Mycobacterium tuberculosis H37Rv ATCC 25618 expressing VV16 plasmid by colorimetric resazurin microtiter assay. It is filed as functional. Summed up: as §2
The test system of test [13] is Mycobacterium tuberculosis. Briefly: microbe, parasite or virus in culture. As to conditions: Mt103.
For test [14], the system named is Mycobacterium tuberculosis. As to the kind of experiment: microbe, parasite or virus in culture. As to conditions: H37Rv.

In the case of `CC(C)CCOc1ccc(NC(=S)Nc2ccc(OCCC(C)C)cc2)cc1` [TIOCARLIDE], the Activity in test [1] came to 54.1%; in test [2], 0.1%; in [4], 1.9%; in test [5] it was 44.7%; in [6] it was 1.1%; in test [7], 42.8%. Besides, the Activity in test [8] is 49.8%; in [9] it was 4.4%; in test [10], 0.1%; in test [11], 1%. Besides, the MIC in test [3] and in [12] was 5 µg/mL (≈ 12.5 µM) each time.

`CCc1cc(C(N)=S)ccn1` [ETHIONAMIDE]: the MIC in test [13] and in [14] was 5 µg/mL (≈ 30.1 µM) throughout.

The values above are taken from ChEMBL document CHEMBL1137655, “Isoxyl activation is required for bacteriostatic activity against Mycobacterium tuberculosis” (2007).
